# Assay results taken from ChEMBL document CHEMBL4665645, “Role of the NMDA Receptor in the Antitumor Activity of Chiral 1,4-Dioxane Ligands in MCF-7 and SKBR3 Breast Cancer Cells” (ACS Med Chem Lett, 2019).
# Activity calls are given as the source filed them.
# Columns and labels:
# SK-BR-3 [1] = test: Cytotoxicity against human SK-BR-3 cells assessed as reduction in cell viability incubated for 48 hrs by SRB assay; assay type: functional
# Procedure, shortened: (§1)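 Followed the NCI SRB protocol: cells exposed 48 h to a range of concentrations. GI50 is the concentration giving 50% net growth inhibition; TGI is 100% growth inhibition; LC50 kills 50% of initial cells. Mean ± SE of three separate experiments.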
# MCF7 [2] = test: Cytotoxicity against human MCF7 cells assessed as reduction in cell viability after 48 hrs by SRB assay; assay type: functional; procedure, shortened: as §1
# MCF7 [3] = test: Cytotoxicity against siNMDA receptor transfected human MCF7 cells assessed as reduction in cell viability after 48 hrs by SRB assay; assay type: functional
# Procedure, shortened: (§2)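 GluN1 subunit knocked down by siNMDA R transfection, confirmed by qRT-PCR and Western blot; compared with untransfected cells. SRB viability read after 48 h exposure to a range of concentrations. Mean ± SE of three separate experiments.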
# SK-BR-3 [4] = test: Induction of apoptosis in human SK-BR-3 cells transfected with siNMDA receptor assessed as active caspase-3 level incubated for 72 hrs by Western blot analysis; assay type: functional, cell-based
# Procedure, shortened: (§3)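 Cells transfected with siNMDA R (GluN1) or left untransfected, then treated 72 h (MCF-7 100 μM, SKBR3 25 μM) or left untreated. Cleaved caspase-3 detected by immunoblot; densitometry normalised to GAPDH; p < 0.01 threshold.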
# [5] = Displacement of [3H]-(+)-MK-801 from PCP binding site of NMDA receptor in pig brain cortex membranes after 120 mins by scintillation counting analysis; assay type: cell membranes, Sus scrofa, Cerebral cortex, Membrane
# SK-BR-3 [6] = test: Induction of apoptosis in human SK-BR-3 cells transfected with siNMDA receptor after 72 hrs by Annexin V-FITC/propidium iodide staining-based flow cytometric analysis; assay type: functional, cell-based
# MCF7 [7] = test: Induction of apoptosis in human MCF7 cells transfected with siNMDA receptor after 72 hrs by Annexin V-FITC/propidium iodide staining-based flow cytometric analysis; assay type: functional, cell-based
# [8] = Metabolic stability in human liver microsomes; assay type: ADME, Microsome
# SK-BR-3 [9] = test: Cytotoxicity against siNMDA receptor transfected human SK-BR-3 cells assessed as reduction in cell viability after 48 hrs by SRB assay; assay type: functional; procedure, shortened: as §2
# MCF7 [10] = test: Induction of apoptosis in human MCF7 cells transfected with siNMDA receptor assessed as active caspase-3 level incubated for 72 hrs by Western blot analysis; assay type: functional, cell-based; procedure, shortened: as §3
# [11] = Apparent permeability in human Caco2 cells; assay type: ADME, cell-based; conditions: caco-2
# MCF7 [12] = test: Induction of mitochondrial membrane depolarization in human MCF7 cells at 100 uM by JC1 staining based flow cytometric analysis; assay type: functional, cell-based
# Procedure, shortened: (§4)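 Mitochondrial membrane potential (Δψm) in untreated versus treated cells (MCF-7 100 μM, SKBR3 25 μM), assessed by JC-1 staining.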
# SK-BR-3 [13] = test: Induction of apoptosis in human SK-BR-3 cells assessed as late apoptotic cells at 25 uM after 72 hrs by Annexin V-FITC/propidium iodide staining-based flow cytometric analysis (reference value: 1 to 3 %); assay type: functional
# MCF7 [14] = test: Induction of apoptosis in human MCF7 cells transfected with siNMDA receptor assessed as early apoptotic cells at 100 uM after 72 hrs by Annexin V-FITC/propidium iodide staining-based flow cytometric analysis (reference value: 33 %); assay type: functional
# MCF7 [15] = test: Induction of apoptosis in human MCF7 cells after 48 to 72 hrs by AnnexinV-FITC/PI staining based flow cytometric analysis; assay type: functional, cell-based; conditions: time hrs 48-72
# SK-BR-3 [16] = test: Induction of apoptosis in human SK-BR-3 cells after 48 to 72 hrs by AnnexinV-FITC/PI staining based flow cytometric analysis; assay type: functional, cell-based; conditions: time hrs 48-72
# MCF7 [17] = test: Induction of apoptosis in human MCF7 cells transfected with siNMDA receptor assessed as late apoptotic cells at 100 uM after 72 hrs by Annexin V-FITC/propidium iodide staining-based flow cytometric analysis (reference value: 4 %); assay type: functional
# MCF7 [18] = test: Induction of apoptosis in human MCF7 cells assessed as late apoptotic cells at 100 uM after 72 hrs by Annexin V-FITC/propidium iodide staining-based flow cytometric analysis (reference value: 1 to 2 %); assay type: functional
# MCF7 [19] = test: Induction of apoptosis in human MCF7 cells assessed as early apoptotic cells at 100 uM after 48 hrs by Annexin V-FITC/propidium iodide staining-based flow cytometric analysis (reference value: 16 %); assay type: functional
# SK-BR-3 [20] = test: Induction of apoptosis in human SK-BR-3 cells assessed as fold increase in cleavage of pro-caspase 3 at 25 uM incubated for 72 hrs by Western blot analysis relative to control; assay type: functional
# Procedure, shortened: (§5)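 Caspase-3 immunoblot after 72 h treatment (MCF-7 100 μM, SKBR3 25 μM), tracking procaspase-3 cleavage to the active form. Densitometry normalised to GAPDH loading control.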
# SK-BR-3 [21] = test: Induction of apoptosis in human SK-BR-3 cells transfected with si-NMDA receptor assessed as necrotic cells at 25 uM after 72 hrs by Annexin V-FITC/propidium iodide staining-based flow cytometric analysis (reference value: 4 %); assay type: functional
# MCF7 [22] = test: Induction of apoptosis in human MCF7 cells assessed as early apoptotic cells at 100 uM after 72 hrs by Annexin V-FITC/propidium iodide staining-based flow cytometric analysis (reference value: 2 to 13 %); assay type: functional
# SK-BR-3 [23] = test: Induction of apoptosis in human SK-BR-3 cells assessed as necrotic cells at 25 uM after 72 hrs by Annexin V-FITC/propidium iodide staining-based flow cytometric analysis (reference value: 1 to 3 %); assay type: functional
# SK-BR-3 [24] = test: Induction of apoptosis in human SK-BR-3 cells assessed as necrotic cells at 25 uM after 48 hrs by Annexin V-FITC/propidium iodide staining-based flow cytometric analysis (reference value: 2 %); assay type: functional
# MCF7 [25] = test: Induction of apoptosis in human MCF7 cells at 100 uM by AnnexinV-FITC/PI staining based flow cytometric analysis; assay type: functional, cell-based; conditions: time hrs 48-72, TDE = time-dependent effect
# SK-BR-3 [26] = test: Induction of apoptosis in human SK-BR-3 cells assessed as early apoptotic cells at 25 uM after 72 hrs by Annexin V-FITC/propidium iodide staining-based flow cytometric analysis (reference value: 1 to 9 %); assay type: functional
# MCF7 [27] = test: Induction of apoptosis in human MCF7 cells assessed as necrotic cells at 100 uM after 72 hrs by Annexin V-FITC/propidium iodide staining-based flow cytometric analysis (reference value: 1 to 5 %); assay type: functional
# SK-BR-3 [28] = test: Induction of apoptosis in human SK-BR-3 cells assessed as late apoptotic cells at 25 uM after 48 hrs by Annexin V-FITC/propidium iodide staining-based flow cytometric analysis (reference value: 2 %); assay type: functional
# SK-BR-3 [29] = test: Induction of apoptosis in human SK-BR-3 cells transfected with siNMDA receptor assessed as late apoptotic cells at 25 uM after 72 hrs by Annexin V-FITC/propidium iodide staining-based flow cytometric analysis (reference value: 2 %); assay type: functional
# MCF7 [30] = test: Induction of apoptosis in human MCF7 cells transfected with siNMDA receptor assessed as active caspase-3 level at 100 uM incubated for 72 hrs by Western blot analysis; assay type: functional, cell-based; procedure, shortened: as §3
# MCF7 [31] = test: Induction of apoptosis in human MCF7 cells assessed as necrotic cells at 100 uM after 48 hrs by Annexin V-FITC/propidium iodide staining-based flow cytometric analysis (reference value: 7 %); assay type: functional
# SK-BR-3 [32] = test: Induction of ROS generation in human SK-BR-3 cells at 25 uM after 72 hrs by DCFDA staining-based flow cytometric analysis; assay type: functional, cell-based
# Procedure, shortened: (§6)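 MCF-7 treated at 100 μM, SKBR3 at 25 μM, for 24, 48 and 72 h, alone or after NAC (10 mM) pretreatment. ROS measured by DCFDA staining and flow cytometry. Significance set at p < 0.01 vs untreated or vs treated-alone cells.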
# MCF7 [33] = test: Induction of apoptosis in human MCF7 cells assessed as fold increase in cleavage of pro-caspase 3 at 100 uM incubated for 72 hrs by Western blot analysis relative to control; assay type: functional; procedure, shortened: as §5
# MCF7 [34] = test: Induction of ROS generation in human MCF7 cells at 100 uM after 72 hrs by DCFDA staining-based flow cytometric analysis; assay type: functional, cell-based; procedure, shortened: as §6
# SK-BR-3 [35] = test: Induction of mitochondrial membrane depolarization in human SK-BR-3 cells at 25 uM by JC1 staining based flow cytometric analysis; assay type: functional, cell-based; procedure, shortened: as §4
# SK-BR-3 [36] = test: Induction of ROS generation in human SK-BR-3 cells at 25 uM pretreated for 1 hr with ROS scavenger, NAC followed by compound addition and measured after 72 hrs by DCFDA staining-based flow cytometric analysis; assay type: functional, cell-based; procedure, shortened: as §6
# SK-BR-3 [37] = test: Induction of apoptosis in human SK-BR-3 cells transfected with siNMDA receptor assessed as active caspase-3 level at 25 uM incubated for 72 hrs by Western blot analysis; assay type: functional, cell-based; procedure, shortened: as §3
# MCF7 [38] = test: Induction of apoptosis in human MCF7 cells assessed as late apoptotic cells at 100 uM after 48 hrs by Annexin V-FITC/propidium iodide staining-based flow cytometric analysis (reference value: 2 %); assay type: functional
# MCF7 [39] = test: Induction of ROS generation in human MCF7 cells at 100 uM pretreated for 1 hr with ROS scavenger, NAC followed by compound addition and measured after 72 hrs by DCFDA staining-based flow cytometric analysis; assay type: functional, cell-based; procedure, shortened: as §6
# SK-BR-3 [40] = test: Induction of apoptosis in human SK-BR-3 cells assessed as early apoptotic cells at 25 uM after 48 hrs by Annexin V-FITC/propidium iodide staining-based flow cytometric analysis (reference value: 9 %); assay type: functional
# SK-BR-3 [41] = test: Induction of apoptosis in human SK-BR-3 cells at 25 uM by AnnexinV-FITC/PI staining based flow cytometric analysis; assay type: functional, cell-based; conditions: time hrs 48-72, TDE = time-dependent effect
# MCF7 [42] = test: Induction of apoptosis in human MCF7 cells transfected with siNMDA receptor assessed as necrotic cells at 100 uM after 72 hrs by Annexin V-FITC/propidium iodide staining-based flow cytometric analysis (reference value: 3 %); assay type: functional
# SK-BR-3 [43] = test: Induction of apoptosis in human SK-BR-3 cells transfected with siNMDA receptor assessed as early apoptotic cells at 25 uM after 72 hrs by Annexin V-FITC/propidium iodide staining-based flow cytometric analysis (reference value: 35 %); assay type: functional
smiles,measurement,setting,value
NC[C@@H]1COC[C@](c2ccccc2)(C2CCCCC2)O1 (relative stereo),GI50,SK-BR-3 [1],25.8 µM
same,LC50 (concentration killing 50% of initial cells),SK-BR-3 [1],> 300 µM
same,TGI,SK-BR-3 [1],180 µM
same,GI50,MCF7 [2],89.7 µM
same,LC50 (concentration killing 50% of initial cells),MCF7 [2],244 µM
same,TGI,MCF7 [2],148 µM
NC[C@H]1COC[C@](c2ccccc2)(C2CCCCC2)O1 (relative stereo),GI50,SK-BR-3 [1],23.8 µM
same,LC50 (concentration killing 50% of initial cells),SK-BR-3 [1],> 300 µM
same,TGI,SK-BR-3 [1],192 µM
same,GI50,MCF7 [2],65.3 µM
same,LC50 (concentration killing 50% of initial cells),MCF7 [2],176 µM
same,TGI,MCF7 [2],107 µM
NC[C@@H]1COCC(c2ccccc2)(c2ccccc2)O1,GI50,MCF7 [3],210 µM
same,Activity,SK-BR-3 [1],Dose-dependent effect
same,GI50,SK-BR-3 [1],74 µM
same,Activity,SK-BR-3 [4],Active
same,Ki,[5],0.497 µM
same,Activity,SK-BR-3 [6],Active
same,Activity,MCF7 [7],Active
same,Activity,MCF7 [2],Dose-dependent effect
same,GI50,MCF7 [2],250 µM
same,Stabilty,[8],Stable
same,GI50,SK-BR-3 [9],66 µM
same,Activity,MCF7 [10],Active
same,permeability,[11],Permeable
NC[C@H]1COCC(c2ccccc2)(c2ccccc2)O1,Activity,MCF7 [12],inactive
same,Activity,SK-BR-3 [13],15%
same,GI50,MCF7 [3],520 µM
same,Activity,MCF7 [14],26%
same,Activity,MCF7 [15],Dose-dependent effect
same,Activity,SK-BR-3 [16],Dose-dependent effect
same,Activity,MCF7 [17],5%
same,Activity,MCF7 [18],19%
same,Activity,MCF7 [19],26%
same,Activity,SK-BR-3 [1],Dose-dependent effect
same,GI50,SK-BR-3 [1],23 µM
same,fold change (FC),SK-BR-3 [20],5.1
same,Activity,SK-BR-3 [21],8%
same,Activity,MCF7 [22],16%
same,Ki,[5],> 10 µM
same,Activity,SK-BR-3 [23],17%
same,Activity,SK-BR-3 [24],4%
same,Activity,MCF7 [25],Tde
same,Activity,SK-BR-3 [26],11%
same,Activity,MCF7 [27],9%
same,Activity,SK-BR-3 [28],5%
same,Activity,SK-BR-3 [29],3%
same,Activity,MCF7 [2],Dose-dependent effect
same,GI50,MCF7 [2],99 µM
same,Stabilty,[8],Stable
same,Activity,MCF7 [30],inactive
same,Activity,MCF7 [31],8%
same,Activity,SK-BR-3 [32],Active
same,fold change (FC),MCF7 [33],3.2
same,Activity,MCF7 [34],Active
same,GI50,SK-BR-3 [9],57 µM
same,Activity,SK-BR-3 [35],inactive
same,Activity,SK-BR-3 [36],inactive
same,Activity,SK-BR-3 [37],inactive
same,Activity,MCF7 [38],8%
same,Activity,MCF7 [39],inactive
same,Activity,SK-BR-3 [40],19%
same,Activity,SK-BR-3 [41],Tde
same,Activity,MCF7 [42],7%
same,permeability,[11],Permeable
same,Activity,SK-BR-3 [43],24%
